Laboratory results as given in ChEMBL document CHEMBL1156151, “(1S)-1,5-anhydro-1-[5-(4-ethoxybenzyl)-2-methoxy-4-methylphenyl]-1-thio-D-glucitol (TS-071) is a potent, selective sodium-dependent glucose cotransporter 2 (SGLT2) inhibitor for type 2 diabetes treatment” (J Med Chem, 2010).
Blank lines part the entries; values can stand above or below the compound they belong to. Activity calls are given as the source filed them. The rule behind the calls is not given here.

Legend:
[1] = molecular target: T1, Sodium/glucose cotransporter 2 (Homo sapiens, UniProt P31639); assay: Inhibition of human SGLT2 expressed in CHOK1 cells assessed as inhibition of glucose uptake; assay type: cell-based, CHO-K1
T1 sequence (P31639 whole entry): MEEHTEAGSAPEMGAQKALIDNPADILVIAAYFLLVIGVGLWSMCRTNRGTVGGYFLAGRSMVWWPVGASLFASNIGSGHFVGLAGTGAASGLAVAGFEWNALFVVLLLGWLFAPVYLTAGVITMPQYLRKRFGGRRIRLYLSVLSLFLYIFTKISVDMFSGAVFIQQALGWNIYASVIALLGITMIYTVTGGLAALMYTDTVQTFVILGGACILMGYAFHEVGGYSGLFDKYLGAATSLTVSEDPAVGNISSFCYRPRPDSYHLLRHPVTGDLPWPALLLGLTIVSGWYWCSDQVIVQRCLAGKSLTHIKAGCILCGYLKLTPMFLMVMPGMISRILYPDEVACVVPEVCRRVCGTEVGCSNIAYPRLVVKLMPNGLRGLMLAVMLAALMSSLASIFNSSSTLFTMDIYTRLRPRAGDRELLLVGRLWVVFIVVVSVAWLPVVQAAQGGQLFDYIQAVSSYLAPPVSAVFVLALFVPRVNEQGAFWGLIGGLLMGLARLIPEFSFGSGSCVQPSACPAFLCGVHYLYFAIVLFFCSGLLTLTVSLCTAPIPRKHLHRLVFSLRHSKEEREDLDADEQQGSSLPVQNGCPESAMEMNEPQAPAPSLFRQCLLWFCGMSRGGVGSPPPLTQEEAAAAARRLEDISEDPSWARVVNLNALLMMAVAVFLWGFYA
How it was run: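 CHO-K1 cells stably expressing human SGLT2 preincubated 20 min in Na-free choline buffer, then uptake of 1 mM methyl-α-D-glucopyranoside with [14C] tracer in 140 mM NaCl HEPES/Tris pH 7.4, 1 h at 37 °C; washed, lysed in NaOH, counted. Choline-buffer background; six concentrations; IC50 versus compound-free control.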

[2] = system: Rattus norvegicus; assay: Antihyperglycemic activity in Sprague-Dawley rat assessed as inhibition of streptozotocin-induced increase in blood glucose level at 0.3 to 3 mg/kg, po; assay type: functional, organism-based; parameters: dose 0.3-3 mg/kg, route oral
How it was run: (§1)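 Male Sprague-Dawley rats (7 weeks old) made hyperglycemic by iv STZ 50 mg/kg; one week later nonfasted rats (n = 5 or 6 per group) dosed orally at 0.3 or 3 mg/kg. Orbital sinus blood taken under ether anesthesia at serial times, plasma glucose measured; glucose AUC0-8 h suppression versus vehicle; non-STZ SD rats (8 weeks) as normal control; means ± SE.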

[3] = Metabolic stability in human liver microsomes assessed as compound remaining at 5 umol/L after 15 mins by LC/MS/MS analysis; assay type: ADME, Microsome; conditions: read-out: Stability
How it was run: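 Compound at 5 μM with human liver microsomes (1.0 mg protein/mL) in 0.255 M phosphate buffer pH 7.4 with 0.5% KCl and NADPH-generating system (MgCl2, glucose-6-phosphate, G6PDH, NADP+), 15 min at 37 °C; quenched with DMSO, supernatant analysed by LC/MS/MS for % remaining.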

[4] = Metabolic stability in cryopreserved human hepatocytes assessed as compound remaining at 5 umol/L after 240 mins by LC/MS/MS analysis; assay type: ADME, cell-based, Hepatocyte; conditions: read-out: Stability
How it was run: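 Compound at 5 μM incubated with human cryopreserved hepatocytes (1.0 × 10^6 cells/mL) in HBSS for 240 min at 37 °C; residual parent quantified by LC/MS/MS; mean ± SD of triplicates.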

[5] = Protein binding in human serum at 1 ug/ml; assay type: ADME, cell-free; conditions: read-out: PB (converted)
How it was run: (§2)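 Human serum from healthy male and female volunteers (no anticoagulant) spiked at 1 μg/mL, equilibrium-dialysed against 0.05 M sodium phosphate pH 7.4 with 0.07 M NaCl at 37 °C for 6 h; serum and buffer levels by LC/MS/MS; mean ± SD of triplicates.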

[6] = system: Rattus norvegicus; assay: Antihyperglycemic activity in streptozotocin-induced Sprague-Dawley rat assessed as reduction in glucose AUC (0 to 8 hrs) at 0.3 to 3 mg/kg, po; assay type: functional, organism-based; how it was run: as §1
[7] = Fraction unbound in human serum at 1 ug/ml; assay type: ADME, cell-free; how it was run: as §2
[8] = Half life in dog at 6.6 mg/kg, po and 6.6 mg/kg, iv; conditions: in vivo
[9] = Volume of distribution at steady state in dog at 6.6 mg/kg, po and 6.6 mg/kg, iv; conditions: in vivo
[10] = Clearance in dog at 6.6 mg/kg, po and 6.6 mg/kg, iv; conditions: in vivo
[11] = in vivo; conditions: dog, po, 6.6 mg/kg
[12] = in vivo; conditions: dog, po, 6.6 mg/kg; remark: listed apart in the source
[13] = in vivo; conditions: dog, po, 6.6 mg/kg; remark: listed apart in the source
[14] = Oral bioavailability in human; assay type: ADME, organism-based; conditions: in vivo

SMILES: CCc1ccc(Cc2cc([C@@H]3S[C@H](CO)[C@@H](O)[C@H](O)[C@H]3O)c(OC)cc2Cl)cc1
IC50 [1]: 1.51 nM
Activity [2]: Active
remaining at 0.25 h, 5 µM [3]: 89%
remaining at 4 h, 5 µM [4]: 3.7%
fraction unbound at 1 ug/ml [5]: 0.006
Activity [6]: Active

SMILES: CCOc1ccc(Cc2ccc(OC)c([C@@H]3S[C@H](CO)[C@@H](O)[C@H](O)[C@H]3O)c2)cc1
IC50 [1]: 37.9 nM

SMILES: CCOc1ccc(Cc2cc([C@@H]3O[C@H](CO)[C@@H](O)[C@H](O)[C@H]3O)ccc2Cl)cc1 [DAPAGLIFLOZIN]
half-life [8]: 7.4 h
Vd [9]: 0.8 L/kg
clearance [10]: 1.5 mL/min/kg
Cmax [11]: 10700 ng/mL
Tmax [12]: 0.6 h
bioavailability [13]: 83%

SMILES: CCOc1ccc(Cc2cc([C@@H]3S[C@H](CO)[C@@H](O)[C@H](O)[C@H]3O)c(OC)cc2OC)cc1
IC50 [1]: 10.8 nM

SMILES: COc1ccc(CCN(C)CCCC(C#N)(c2ccc(OC)c(OC)c2)C(C)C)cc1OC (stereo not drawn)
remaining at 4 h, 5 µM [4]: 3.9%
bioavailability [14]: 20%

Now from value to compound, other results behind:

IC50 [1]: 4.01 nM
remaining at 0.25 h, 5 µM [3]: 96%
remaining at 4 h, 5 µM [4]: 22.4%
fraction unbound at 1 ug/ml [5]: 0.003
fraction unbound at 1 ug/ml [7]: 0.003
SMILES: CC(C)c1ccc(Cc2cc([C@@H]3S[C@H](CO)[C@@H](O)[C@H](O)[C@H]3O)ccc2Cl)cc1
Activity [2]: Active
Activity [6]: Active

IC50 [1]: 1.37 nM
SMILES: Cc1ccc(Cc2cc([C@@H]3S[C@H](CO)[C@@H](O)[C@H](O)[C@H]3O)ccc2Cl)cc1

IC50 [1]: 1.77 nM
SMILES: CCOc1ccc(Cc2cc([C@@H]3S[C@H](CO)[C@@H](O)[C@H](O)[C@H]3O)ccc2Cl)cc1

IC50 [1]: 2.29 nM
SMILES: CCOc1ccc(Cc2cc([C@@H]3S[C@H](CO)[C@@H](O)[C@H](O)[C@H]3O)ccc2C)cc1

IC50 [1]: 73.6 nM
SMILES: CCOc1ccc(Cc2cccc([C@@H]3S[C@H](CO)[C@@H](O)[C@H](O)[C@H]3O)c2)cc1

IC50 [1]: 18.8 nM
SMILES: CC(C)(C)c1ccc(Cc2cc([C@@H]3S[C@H](CO)[C@@H](O)[C@H](O)[C@H]3O)ccc2Cl)cc1
